Results taken from PMC5601358 (Journal of Medicinal Chemistry, 2017).

Tests used:
[1] = target: T1, human adenosine A3 receptor (Homo sapiens, UniProt P0DMS8); assay: Radioligand competition association assay with [3H]34; type: binding; conditions: for residence time: read-out: RT (residence time)
T1 sequence (P0DMS8 1-318): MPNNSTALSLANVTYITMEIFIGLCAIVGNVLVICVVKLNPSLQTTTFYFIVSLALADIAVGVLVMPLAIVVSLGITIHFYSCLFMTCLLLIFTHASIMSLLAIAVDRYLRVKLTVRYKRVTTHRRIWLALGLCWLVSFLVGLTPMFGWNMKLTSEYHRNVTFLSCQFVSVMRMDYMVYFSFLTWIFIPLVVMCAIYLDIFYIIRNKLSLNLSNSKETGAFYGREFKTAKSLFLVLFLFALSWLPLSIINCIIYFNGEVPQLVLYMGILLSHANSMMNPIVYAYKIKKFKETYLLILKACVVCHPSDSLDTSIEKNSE

[2] = target: T1, human adenosine A3 receptor; assay: Radioligand displacement assay with [3H]34; type: binding; conditions: 25 °C, [3H]34, hA3R stably expressed on CHO cell membranes, n ≥ 3
[3] = target: T2, hA3R stably expressed on CHO cell membranes (Homo sapiens, UniProt P0DMS8); assay: [35S]GTPγS binding assay, 2-Cl-IB-MECA-stimulated, Schild analysis; type: biochemical; conditions: for Mode of antagonism: 2-Cl-IB-MECA concentration-effect curves, antagonist at 30-, 100-, 300-fold Ki; for Schild slope: Coincubation with 2-Cl-IB-MECA 30 min, 25 °C
T2 sequence (P0DMS8 1-318): T1 sequence (P0DMS8 1-318)
Summary of the method: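 CHO membranes stably expressing human A3 receptor (15 μg) in 50 mM Tris-HCl, 5 mM MgCl2, 1 mM EDTA, 0.05% BSA, 1 mM DTT, pH 7.4, with 1 μM GDP and 5 μg saponin. Agonist 0.1 nM–10 μM plus ~0.3 nM [35S]GTPγS (final). DMSO ≤0.1%. Basal: untreated membranes; maximum: 10 μM agonist. GF/B filtration, scintillation counting. Curves normalized and combined, n ≥ 3.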

SMILES | koff [1] [s⁻¹] | kon [1] [M⁻¹ s⁻¹] | residence time [1] [min] | pKi ± SEM [2] | Mode of antagonism [3] | Schild slope [3]
COCCn1c(=O)c2c(nc3cc(OC)ccn32)n(Cc2ccccc2)c1=O [Compound 15, 1-Benzyl-8-methoxy-3-(2-methoxyethyl)-1H,3H-pyrido[2,1-f]purine-2,4-dione] | 0.00063 | 430000 | 27 ± 2.6 | 7.7 ± 0.2 | – | –
C=CCn1c(=O)c2c(nc3cc(OC)ccn32)n(Cc2ccccc2)c1=O [Compound 12, 3-Allyl-1-benzyl-8-methoxypyrido[2,1-f]purine-2,4(1H,3H)-dione] | – | – | – | 8.3 ± 0.1 | – | –
COc1ccn2c(c1)nc1c2c(=O)n(CC(C)C)c(=O)n1Cc1ccccc1 [Compound 17, 1-Benzyl-3-isobutyl-8-methoxypyrido[2,1-f]purine-2,4(1H,3H)-dione] | 0.0002 | 780000 | 148 ± 102 | – | – | –
COc1ccn2c(c1)nc1c2c(=O)n(CC(C)(C)C)c(=O)n1Cc1ccccc1 [Compound 18, 1-Benzyl-8-methoxy-3-(3-neopentyl)-1H,3H-pyrido[2,1-f]purine-2,4-dione] | 0.00011 | 550000 | 250 ± 147 | – | – | –
CCCCCCCn1c(=O)c2c(nc3cc(OC)ccn32)n(Cc2ccccc2)c1=O [Compound 11, 1-Benzyl-3-heptyl-8-methoxypyrido[2,1-f]purine-2,4(1H,3H)-dione] | 6.2e-05 | 420000 | 278 ± 45 | – | – | –
CCCCCn1c(=O)c2c(nc3cc(OC)ccn32)n(Cc2ccccc2)c1=O [Compound 9, 1-Benzyl-8-methoxy-3-pentyl-1H,3H-pyrido[2,1-f]purine-2,4-dione] | 0.0006 | 1.1e+06 | 28 ± 2.2 | – | – | –
CCCCCCn1c(=O)c2c(nc3cc(OC)ccn32)n(Cc2ccccc2)c1=O [Compound 10, 1-Benzyl-3-hexyl-8-methoxypyrido[2,1-f]purine-2,4(1H,3H)-dione] | 8.2e-05 | 230000 | 213 ± 35 | 8.6 ± 0.1 | – | –
COc1ccn2c(c1)nc1c2c(=O)[nH]c(=O)n1Cc1ccccc1 [Compound 5, 1-Benzyl-8-methoxy-1H,3H-pyrido[2,1-f]purine-2,4-dione] | 0.014 | 530000 | 2.2 ± 1.4 | – | surmountable antagonism | 1.0 ± 0.2
COc1ccn2c(c1)nc1c2c(=O)n(CC2CC2)c(=O)n1Cc1ccccc1 [Compound 2, 1-Benzyl-3-(cyclopropylmethyl)-8-methoxypyrido[2,1-f]purine-2,4(1H,3H)-dione] | 6e-05 | 2.8e+06 | 315 ± 105 | – | – | –
CCCn1c(=O)c2c(nc3cc(OC)ccn32)n(Cc2ccccc2)c1=O [Compound 1, 1-Benzyl-8-methoxy-3-propyl-1H,3H-pyrido[2,1-f]purine-2,4-dione] | 0.00032 | 850000 | 52 ± 0.3 | – | – | –

Now from value to compound:

koff [1] [s⁻¹] | kon [1] [M⁻¹ s⁻¹] | residence time [1] [min] | pKi ± SEM [2] | Mode of antagonism [3] | Schild slope [3] | SMILES
5.3e-05 | 100000 | 391 ± 137 | – | – | – | COc1ccn2c(c1)nc1c2c(=O)n(CC2CC2)c(=O)n1Cc1ccc(Cl)c(Cl)c1 [Compound 31, 3-(Cyclopropylmethyl)-1-(3,4-dichlorobenzyl)-8-methoxypyrido[2,1-f]purine-2,4(1H,3H)-dione]
– | – | – | 9.2 ± 0.04 | – | – | CCc1ccc(Cn2c(=O)n(CC3CC3)c(=O)c3c2nc2cc(OC)ccn23)cc1 [Compound 26, 3-(Cyclopropylmethyl)-1-(4-ethylbenzyl)-8-methoxypyrido[2,1-f]purine-2,4(1H,3H)-dione]
7.8e-05 | 480000 | 250 ± 72 | – | – | – | COc1ccc(Cn2c(=O)n(CC3CC3)c(=O)c3c2nc2cc(OC)ccn23)cc1 [Compound 28, 3-(Cyclopropylmethyl)-8-methoxy-1-(4-methoxybenzyl)pyrido[2,1-f]purine-2,4(1H,3H)-dione]
0.00082 | 3e+06 | 20 ± 0.5 | – | – | – | COc1ccn2c(c1)nc1c2c(=O)n(CC2CC2)c(=O)n1Cc1ccc(Cl)cc1 [Compound 30, 1-(4-Chlorobenzyl)-3-(cyclopropylmethyl)-8-methoxypyrido[2,1-f]purine-2,4(1H,3H)-dione]
4.7e-05 | 480000 | 376 ± 58 | – | insurmountable antagonism | 0.9 ± 0.2 | COc1cccc(Cn2c(=O)n(CC3CC3)c(=O)c3c2nc2cc(OC)ccn23)c1 [Compound 27, 3-(Cyclopropylmethyl)-8-methoxy-1-(3-methoxybenzyl)pyrido[2,1-f]purine-2,4(1H,3H)-dione]
0.00047 | 820000 | 36 ± 5.5 | – | – | – | COc1ccn2c(c1)nc1c2c(=O)n(CC2CC2)c(=O)n1Cc1cccc(Cl)c1 [Compound 29, 1-(3-Chlorobenzyl)-3-(cyclopropylmethyl)-8-methoxypyrido[2,1-f]purine-2,4(1H,3H)-dione]
